Results: ChEMBL document CHEMBL4819122, “Novel 4-(piperazin-1-yl)quinolin-2(1H)-one bearing thiazoles with antiproliferative activity through VEGFR-2-TK inhibition” (Bioorg Med Chem, 2021)
Activity calls are given as the source filed them. No cut-off for these calls is given here.

Tests used:
[1] = test system: MDA-MB-231; assay: Cytotoxicity against human MDA-MB-231 assessed as growth inhibition at 10 uM by NCI protocol relative to control; format: functional; details: read-out: GI
Procedure, shortened: (§1)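 Run by NCI as a single-dose screen at 10 μM across the sixty-cell-line panel, which covers nine human tumour tissue types. The read-out is percent growth inhibition of treated cells relative to untreated cells.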

[2] = test system: M14; assay: Cytotoxicity against human M14 assessed as growth inhibition at 10 uM by NCI protocol relative to control; format: functional; details: read-out: GI; procedure, shortened: as §1
[3] = test system: IGROV-1; assay: Cytotoxicity against human IGROVI assessed as growth inhibition at 10 uM by NCI protocol relative to control; format: functional; details: read-out: GI; procedure, shortened: as §1
[4] = test system: HCC 2998; assay: Cytotoxicity against human HCC-2998 assessed as growth inhibition at 10 uM by NCI protocol relative to control; format: functional; details: read-out: GI; procedure, shortened: as §1
[5] = test system: UACC-257; assay: Cytotoxicity against human UACC-257 assessed as growth inhibition at 10 uM by NCI protocol relative to control; format: functional; details: read-out: GI
Procedure, shortened: (§2)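 Run by the NCI under its standard protocol: one dose of 10 μM against a sixty-line panel from nine human tumour tissues. Result given as percent growth inhibition of treated cells relative to untreated cells.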

[6] = test system: Hs-578T; assay: Cytotoxicity against human HS 578T assessed as growth inhibition at 10 uM by NCI protocol relative to control; format: functional; details: read-out: GI; procedure, shortened: as §1
[7] = test system: NCI-H322M; assay: Cytotoxicity against human NCI-H322M assessed as growth inhibition at 10 uM by NCI protocol relative to control; format: functional; details: read-out: GI; procedure, shortened: as §1
[8] = test system: HT-29; assay: Cytotoxicity against human HT29 assessed as growth inhibition at 10 uM by NCI protocol relative to control; format: functional; details: read-out: GI; procedure, shortened: as §1
[9] = test system: SK-MEL-28; assay: Cytotoxicity against human SK-MEL-28 assessed as growth inhibition at 10 uM by NCI protocol relative to control; format: functional; details: read-out: GI; procedure, shortened: as §1
[10] = test system: UACC-62; assay: Cytotoxicity against human UACC-62 assessed as growth inhibition at 10 uM by NCI protocol relative to control; format: functional; details: read-out: GI; procedure, shortened: as §2
[11] = test system: SNB-19; assay: Cytotoxicity against human SNB-19 assessed as growth inhibition at 10 uM by NCI protocol relative to control; format: functional; details: read-out: GI; procedure, shortened: as §2
[12] = test system: HOP-92; assay: Cytotoxicity against human HOP-92 assessed as growth inhibition at 10 uM by NCI protocol relative to control; format: functional; procedure, shortened: as §1
[13] = test system: A498; assay: Cytotoxicity against human A498 assessed as growth inhibition at 10 uM by NCI protocol relative to control; format: functional; details: read-out: GI; procedure, shortened: as §1
[14] = test system: RXF 393; assay: Cytotoxicity against human RXF 393 assessed as growth inhibition at 10 uM by NCI protocol relative to control; format: functional; details: read-out: GI; procedure, shortened: as §1
[15] = test system: NCI/ADR-RES; assay: Cytotoxicity against human NCl/ADR-RES assessed as growth inhibition at 10 uM by NCI protocol relative to control; format: functional; details: read-out: GI; procedure, shortened: as §1
[16] = test system: K562; assay: Cytotoxicity against human K-562 assessed as growth inhibition at 10 uM by NCI protocol relative to control; format: functional; details: read-out: GI; procedure, shortened: as §1
[17] = test system: NCI-H460; assay: Cytotoxicity against human NCI-H460 assessed as growth inhibition at 10 uM by NCI protocol relative to control; format: functional; details: read-out: GI; procedure, shortened: as §1
[18] = test system: U-251; assay: Cytotoxicity against human U251 assessed as growth inhibition at 10 uM by NCI protocol relative to control; format: functional; details: read-out: GI; procedure, shortened: as §2
[19] = test system: CCRF-CEM; assay: Cytotoxicity against human CCRF-CEM assessed as growth inhibition at 10 uM by NCI protocol relative to control; format: functional; details: read-out: GI; procedure, shortened: as §1
[20] = test system: MCF7; assay: Cytotoxicity against human MCF7 assessed as growth inhibition at 10 uM by NCI protocol relative to control; format: functional; details: read-out: GI; procedure, shortened: as §1
[21] = test system: SW-620; assay: Cytotoxicity against human SW-620 assessed as growth inhibition at 10 uM by NCI protocol relative to control; format: functional; details: read-out: GI; procedure, shortened: as §2
[22] = test system: T47D; assay: Cytotoxicity against human T-47D assessed as growth inhibition at 10 uM by NCI protocol relative to control; format: functional; details: read-out: GI; procedure, shortened: as §2
[23] = test system: MDA-MB-468; assay: Cytotoxicity against human MDA-MB-468 assessed as growth inhibition at 10 uM by NCI protocol relative to control; format: functional; details: read-out: GI; procedure, shortened: as §1
[24] = test system: HCT-15; assay: Cytotoxicity against human HCT-15 assessed as growth inhibition at 10 uM by NCI protocol relative to control; format: functional; details: read-out: GI; procedure, shortened: as §1
[25] = test system: SK-MEL-5; assay: Cytotoxicity against human SK-MEL-5 assessed as growth inhibition at 10 uM by NCI protocol relative to control; format: functional; details: read-out: GI; procedure, shortened: as §1
[26] = test system: ACHN; assay: Cytotoxicity against human ACHN assessed as growth inhibition at 10 uM by NCI protocol relative to control; format: functional; details: read-out: GI; procedure, shortened: as §1
[27] = test system: OVCAR-3; assay: Cytotoxicity against human OVCAR-3 assessed as growth inhibition at 10 uM by NCI protocol relative to control; format: functional; details: read-out: GI; procedure, shortened: as §1
[28] = test system: DU-145; assay: Cytotoxicity against human DU-145 assessed as growth inhibition at 10 uM by NCI protocol relative to control; format: functional; details: read-out: GI; procedure, shortened: as §1
[29] = test system: 786-0; assay: Cytotoxicity against human 786-0 assessed as growth inhibition at 10 uM by NCI protocol relative to control; format: functional; details: read-out: GI; procedure, shortened: as §1
[30] = test system: SK-MEL-2; assay: Cytotoxicity against human SK-MEL-2 assessed as growth inhibition at 10 uM by NCI protocol relative to control; format: functional; details: read-out: GI; procedure, shortened: as §1
[31] = test system: RPMI-8226; assay: Cytotoxicity against human RPMI-8226 assessed as growth inhibition at 10 uM by NCI protocol relative to control; format: functional; details: read-out: GI; procedure, shortened: as §1
[32] = test system: LOX IMVI; assay: Cytotoxicity against human LOX IMVI assessed as growth inhibition at 10 uM by NCI protocol relative to control; format: functional; details: read-out: GI; procedure, shortened: as §1
[33] = test system: SF-295; assay: Cytotoxicity against human SF-295 assessed as growth inhibition at 10 uM by NCI protocol relative to control; format: functional; details: read-out: GI; procedure, shortened: as §1
[34] = test system: NCI-H23; assay: Cytotoxicity against human NCI-H23 assessed as growth inhibition at 10 uM by NCI protocol relative to control; format: functional; details: read-out: GI; procedure, shortened: as §1
[35] = test system: MOLT-4; assay: Cytotoxicity against human MOLT-4 assessed as growth inhibition at 10 uM by NCI protocol relative to control; format: functional; details: read-out: GI; procedure, shortened: as §1
[36] = test system: Malme-3M; assay: Cytotoxicity against human MALME-3M assessed as growth inhibition at 10 uM by NCI protocol relative to control; format: functional; details: read-out: GI; procedure, shortened: as §1
[37] = test system: SR; assay: Cytotoxicity against human SR assessed as growth inhibition at 10 uM by NCI protocol relative to control; format: functional; details: read-out: GI; procedure, shortened: as §2
[38] = test system: OVCAR-8; assay: Cytotoxicity against human OVCAR-8 assessed as growth inhibition at 10 uM by NCI protocol relative to control; format: functional; details: read-out: GI; procedure, shortened: as §1
[39] = test system: HL-60; assay: Cytotoxicity against human HL60 assessed as growth inhibition at 10 uM by NCI protocol relative to control; format: functional; details: read-out: GI; procedure, shortened: as §1
[40] = test system: NCI-H226; assay: Cytotoxicity against human NCI-H226 assessed as growth inhibition at 10 uM by NCI protocol relative to control; format: functional; details: read-out: GI; procedure, shortened: as §1
[41] = test system: SF-268; assay: Cytotoxicity against human SF-268 assessed as growth inhibition at 10 uM by NCI protocol relative to control; format: functional; details: read-out: GI; procedure, shortened: as §1
[42] = test system: OVCAR-4; assay: Cytotoxicity against human OVCAR-4 assessed as growth inhibition at 10 uM by NCI protocol relative to control; format: functional; details: read-out: GI; procedure, shortened: as §1
[43] = test system: PC-3; assay: Cytotoxicity against human PC3 assessed as growth inhibition at 10 uM by NCI protocol relative to control; format: functional; details: read-out: GI; procedure, shortened: as §1
[44] = test system: T47D; assay: Cytotoxicity against human T47D cells assessed as reduction in cell viability after 3 hrs by MTT assay

SMILES: O=C(CN1CCN(c2cc(=O)n(-c3ccccc3)c3ccccc23)CC1)Nc1nc(-c2ccccc2)cs1
- inhibition of growth at 10 µM [1]: 37.5%
- inhibition of growth at 10 µM [2]: 26.6%
- inhibition of growth at 10 µM [3]: 32.5%
- inhibition of growth at 10 µM [4]: 18.2%
- inhibition of growth at 10 µM [5]: 51.5%
- inhibition of growth at 10 µM [6]: 17.1%
- inhibition of growth at 10 µM [7]: 10.6%
- inhibition of growth at 10 µM [8]: 27%
- inhibition of growth at 10 µM [9]: 28.8%
- inhibition of growth at 10 µM [10]: 36.1%
- inhibition of growth at 10 µM [11]: 14.8%
- growth inhibition (GI) [12]: inactive
- inhibition of growth at 10 µM [13]: 33.8%
- inhibition of growth at 10 µM [14]: 23.1%
- inhibition of growth at 10 µM [15]: 37.3%
- inhibition of growth at 10 µM [16]: 77.6%
- inhibition of growth at 10 µM [17]: 67.8%
- inhibition of growth at 10 µM [18]: 40.8%
- inhibition of growth at 10 µM [19]: 60.4%
- inhibition of growth at 10 µM [20]: 72.4%
- inhibition of growth at 10 µM [21]: 31.4%
- inhibition of growth at 10 µM [22]: 83.4%
- inhibition of growth at 10 µM [23]: 86.7%
- inhibition of growth at 10 µM [24]: 74.8%
- inhibition of growth at 10 µM [25]: 94.7%
- inhibition of growth at 10 µM [26]: 36.2%
- inhibition of growth at 10 µM [27]: 27.5%
- inhibition of growth at 10 µM [28]: 27.3%
- inhibition of growth at 10 µM [29]: 10.7%
- inhibition of growth at 10 µM [30]: 11.1%
- inhibition of growth at 10 µM [31]: 53.8%
- inhibition of growth at 10 µM [32]: 50.5%
- inhibition of growth at 10 µM [33]: 33.3%
- inhibition of growth at 10 µM [34]: 39.2%
- inhibition of growth at 10 µM [35]: 82.2%
- inhibition of growth at 10 µM [36]: 30.3%
- inhibition of growth at 10 µM [37]: 48.7%
- inhibition of growth at 10 µM [38]: 30.2%
- inhibition of growth at 10 µM [39]: 62.9%
- inhibition of growth at 10 µM [40]: 51.8%
- inhibition of growth at 10 µM [41]: 20.8%
- inhibition of growth at 10 µM [42]: 76.7%
- inhibition of growth at 10 µM [43]: 67.5%
- IC50 [44]: 10.3 µM
